{"data": "Experimental data gathered from unrelated publications", "note": "Lines come from different studies, so protocols differ."}
{"SMILES": "CN[C@H](CC(C)C)C(=O)N[C@H]1C(=O)N[C@@H](CC(N)=O)C(=O)N[C@H]2C(=O)NC3C(=O)N[C@H](C(=O)N[C@H](C(=O)NCCC[N+](C)(C)C)c4cc(O)cc(O)c4-c4cc3ccc4O)[C@H](O)c3ccc(c(Cl)c3)Oc3cc2cc(c3OC2OC(CO)C(O)[C@H](O)[C@@H]2O[C@H]2CC(C)(NCc3ccc(-c4ccc(Cl)cc4)cc3)[C@H](O)[C@H](C)O2)Oc2ccc(cc2Cl)[C@H]1O (some centres unmarked)", "system": "mouse, plasma", "conditions": "intravenous, 50 mg/kg", "endpoint": "clearance", "result": "2 mL/min/kg"}
{"SMILES": "CCC[C@@](N)(CO)CCc1ccc(OCCCCCC(C)C)cc1", "system": "dog, plasma", "conditions": "oral, 20 mg/kg, fasted", "endpoint": "Cmax", "result": "669 nM"}
{"SMILES": "Cl.Cl.O=C(CCN1CCCCC1)c1ccc(-c2ccc(C(=O)CCN3CCCCC3)cc2)cc1", "system": "Sprague-Dawley rat, plasma", "conditions": "oral, 25 mg/kg", "endpoint": "Tmax", "result": "37.8 min"}
{"SMILES": "NC(=O)[C@@H]1CC(F)(F)CN1C(=O)c1ccc(N2CC(F)(F)C2)c(OCC2CC2)n1", "system": "C57BL/6 mouse, plasma", "conditions": "intravenous", "endpoint": "clearance", "result": "28.5 mL/min/kg"}
{"SMILES": "C[C@]12CC[C@H](n3ccnc3)CC1=CC[C@@H]1[C@@H]2CC[C@]2(C)C(n3cnc4ccccc43)=CC[C@@H]12.Cl", "system": "male CD-1 mouse, plasma", "conditions": "intravenous, 1 mg/kg", "endpoint": "C0", "result": "544 ng/mL"}
{"SMILES": "Cc1cc(C)nc(Nc2ncc(C(=O)NCCc3c(C)[nH]c4ccccc34)cn2)c1", "system": "beagle dog, plasma", "conditions": "intravenous, 3 mg/kg", "endpoint": "clearance", "result": "10 mL/min/kg"}
{"SMILES": "CNC(=O)[C@@H](NC(=O)c1cc(OCC2(C)COC2)c(C2CC2)cn1)C(C)(C)C", "system": "C57BL/6 mouse, plasma", "conditions": "intravenous", "endpoint": "clearance", "result": "73.8 mL/min/kg"}
{"SMILES": "N=c1c2c(-c3ccccc3)c(-c3ccccc3)n(Cc3ccccc3)c2ncn1[C@H]1CC[C@H](O)CC1", "test": "metabolic stability", "system": "beagle dog, hepatocytes", "conditions": "1 µM, 4 h", "endpoint": "compound remaining", "result": "118%"}
{"SMILES": "CCN(CC)CCCC[C@H](NC(=O)[C@H](CC(C)C)NC(=O)[C@H](C)NC(=O)[C@H](Cc1ccccc1)NC(=O)c1ccc(C(C)(C)C)cc1)C(=O)N[C@@H](CO)C(=O)OC", "system": "male Swiss mouse, blood", "conditions": "intravenous, 3 mg/kg", "endpoint": "C0", "result": "10900 ng/mL"}
{"SMILES": "C[C@]12CC[C@H](O)CC1=CC[C@@H]1[C@@H]2CC[C@]2(C)C(n3cnc4ccccc43)=CC[C@@H]12.Cl", "system": "mouse, plasma", "conditions": "intravenous, 1 mg/kg", "endpoint": "C0", "result": "98.3 ng/mL"}
{"SMILES": "O=C(Nc1cccnn1)N1CCN([C@@H]2CCOc3cc(C(F)(F)F)ccc32)CC1", "system": "male Sprague-Dawley rat, plasma", "conditions": "oral, 3 mg/kg", "endpoint": "Tmax", "result": "40.2 min"}
